Screens deposited in PubChem by Sanford-Burnham Center for Chemical Genomics.
Shown are actives, neighbours in structure and some others; about 1.8% of the full set was active somewhere.
UPR CHOP act: activators of apoptotic arm of unfolded protein response (CHOP); CHO-CHOP luciferase reporter, UPR activation, luminescence; percent of tunicamycin response over DMSO baseline; activation, % at 10 µM; 330,000 tested, 0.34% active; AID 449763;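 active means at 10 µM dose, activation of 40% or more, normalized to positive control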
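Dosing – one dose, 10 µM in 0.5% DMSO · System – CHO-CHOP cells, stable luciferase reporter of PERK-eIF2a-CHOP signalling · Input – 500 cells/well · Control set – tunicamycin 10 µg/mL final as positive, DMSO-only wells as negative · Timing – 6 h compound treatment, 37 °C · Measure – % activation vs tunicamycin · Technique – luminescence read with Steady-Glo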
697 NFkB inh: lowers PMA/ionomycin-induced NF-kB signal in 697 B cells; 697 B-cell NF-kB luciferase reporter, 16 h; inhibition, % at 4 µM; 330,000 tested, 0.33% active; AID 435022; in the data active means inhibition above about 35%
Jurkat NFkB inh: lowers PMA/ionomycin-induced NF-kB signal in Jurkat cells | PMA/ionomycin-induced NF-kB luciferase reporter, luminescence | inhibition, % at 4 µM | 330,000 tested, 0.53% active | AID 435003; in the data active means inhibition above about 50%
CRFR2-BP antag: CRF-BP/CRF-R2 complex antagonism | inhibition, % at 11.8 µM | HEK293 CRF-R2/CRF-BP, CRF-induced calcium fluorescence | AID 588475 | 350,000 tested, 0.59% active;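 active means inhibition of the ligand-induced calcium signal above about 50% at the single tested concentration, limit read from the data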
XBP1 UPR activ: activators of adaptive arm of unfolded protein response (XBP1); AID 463104; activation, % at 20 µM; CHO-XBP1 luciferase reporter, IRE1-XBP1 UPR activation, luminescence; percent of tunicamycin response, DMSO as zero; 330,000 tested, 0.33% active;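 active means versus positive control, 20 µM dose yields 30% or more activation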
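Material: CHO-XBP1 cells stably carrying IRE1-XBP1-driven luciferase reporter | Medium: F12 with 10% serum | Compound dosing: 20 µM single concentration, DMSO 1% | Incubation: Overnight seeding at 37 °C, 6 h compound treatment at 37 °C | Detection: Steady-Glo luminescence read | Read-out basis: % activation of reporter signal versus tunicamycin and DMSO controls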
Jurkat NFkB conf: lowers PMA/ionomycin-induced NF-kB signal in Jurkat cells. shares compounds with Jurkat NFkB inh. inhibition, % at 4 µM. AID 435020. 2,700 tested, 27% active. Jurkat NF-kB luciferase, 16 h;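 active means inhibition reaching about 45% at 4 µM in either replicate, limit read from the data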
Each line names hits and unclear results; the compound was inactive in the other large screens (follow-up assays come after a bar, where shown).

COc1ccc(C(=O)Nc2ccc(-c3ccc(C)o3)cc2)cc1S(=O)(=O)N1CCOCC1	Jurkat NFkB inh 58.6 | Jurkat NFkB conf inactive
CCCCCc1nnc(NC(=O)CN2C(=O)C3CCCCC3C2=O)s1 (centres undefined)	none
Cc1ccc(COc2ccccc2-c2cc(C(=O)N/N=C/c3cccnc3)[nH]n2)cc1	Jurkat NFkB inh 53 | Jurkat NFkB conf inactive
CCOC(=O)c1ccc(-c2c(-c3cc(OC)c(OC)c(OC)c3)noc2C)cc1F	Jurkat NFkB inh 57 | Jurkat NFkB conf inactive
CCCCCCNC(=O)c1cccc(-c2ccc(C)c3ccccc23)n1	none
CCOC(=O)c1ccccc1NC(=O)Cn1c(-c2nonc2N)nc2ccccc21	Jurkat NFkB inh 82 | Jurkat NFkB conf 61
Cc1ccc(S(=O)(=O)NC(=O)COc2cc(C)ccc2C(C)C)cc1	none
O=C(N/N=C\c1cc(Br)ccc1O)c1ccc(S(=O)(=O)N2CCCCC2)cc1	Jurkat NFkB inh 53.6 | Jurkat NFkB conf inactive
O=C1CCCc2nc3c(cc21)C(O)Oc1c-3ccc2ccccc12 (centres undefined)	none | Jurkat NFkB conf inactive
O=C(COC(=O)c1ccccc1O)NC(=O)c1ccc(OC(F)F)cc1	none
c1ccc(Cn2ccc(-c3cnc(-c4ccccc4)s3)n2)cc1	none | Jurkat NFkB conf inactive
COC(=O)c1ccc(Nc2cc(C)nc3ccc(C)cc23)cc1	Jurkat NFkB inh 59 | Jurkat NFkB conf inactive
COc1cc(C=O)ccc1OCC(=O)Nc1ccc2c(c1)OCO2	none
Cc1cc(C)cc(NC(=O)CSc2nc(N)c(NC(=O)c3ccc(Br)o3)c(=O)[nH]2)c1	none
COC(=O)C1=C[C@@H](C(=O)OC)C2C3=C(C(=O)C24CCCCC4)[C@H](C)n2c(=O)n(C)c(=O)n2[C@@H]3C1 (some centres undefined)	none
Cc1cnc(NC(=O)c2ccc(OCC3CCCO3)cc2)s1 (centres undefined)	none
C#CCOc1ccccc1/C=N/NC(=O)c1ccccc1OCc1ccccc1	none
Cc1ccc(Nc2cc(C)nn2-c2nc(C)cc(=O)[nH]2)cc1	UPR CHOP act 190, Jurkat NFkB inh 97 | Jurkat NFkB conf 68
CC1CCCCC1NC(=O)CSc1nnc(C(F)(F)F)n1C (centres undefined)	none (no result: UPR CHOP act, 697 NFkB inh, Jurkat NFkB inh, XBP1 UPR activ)
O=C(Nc1ccc2c(c1)CCC2)c1ccccc1Br	none | Jurkat NFkB conf inactive
O=c1c2ccccc2oc2cc(-c3ccc(CN4CCOCC4)cc3)ccc12	none | Jurkat NFkB conf inactive
CCCn1c(CCNc2nc(-c3cccc(Br)c3)cs2)nc2ccccc21	none (no result: UPR CHOP act, 697 NFkB inh, Jurkat NFkB inh, XBP1 UPR activ)
C/C(=N/NC(=O)C1CCCC1)c1ccc(NC(=O)C(F)(F)F)cc1	none (no result: CRFR2-BP antag)
COc1cc(/C=C/[N+](=O)[O-])ccc1OCc1cccc(C(=O)O)c1	Jurkat NFkB inh 69 | Jurkat NFkB conf inactive
N#Cc1c(N)n(-c2ccccc2N)c2nc3ccccc3nc12	none
CC(=O)c1ccc(Nc2cc(C)nc3c(C)cccc23)cc1	Jurkat NFkB inh 56 | Jurkat NFkB conf inactive
COC(=O)C1=CO[C@@H](O[C@@H]2O[C@H](CO)[C@@H](O)[C@H](O)[C@H]2O)C2C(CO)=CCC12 (some centres undefined)	none
O=c1oc(-c2ccc(O)c(O)c2)cc2cc(O)cc(O)c12	none
COc1ccccc1N1CCN(c2ccnc3cc(Cl)ccc23)CC1	Jurkat NFkB inh 68 | Jurkat NFkB conf inactive
Cc1ccccc1C(=O)Nc1ccnn1C1CCN(C2CCSCC2)CC1	none
O=C(N=Nc1c(O)[nH]c2ccc(Br)cc12)c1ccccc1-n1cccc1	Jurkat NFkB inh 71 | Jurkat NFkB conf inactive
CCOC(=O)c1sc(=NC(=O)c2ccc(F)cc2)n(C)c1C	none | Jurkat NFkB conf inactive
Cc1cccc(C)c1OCCNC(=O)C(=O)NCc1ccco1	Jurkat NFkB inh 67 | Jurkat NFkB conf inactive
COc1ccc(OC)c(N=c2oc3cc(O)ccc3cc2C(N)=O)c1	none
CN=c1scc(-c2cccs2)n1/N=C/c1ccccc1O	Jurkat NFkB inh 77 | Jurkat NFkB conf 82
Cc1cc(-c2csc(Nc3ccccn3)n2)ccc1F	none | Jurkat NFkB conf inactive
O=C(Nc1ccc([N+](=O)[O-])cc1)Nc1ccon1	Jurkat NFkB inh 63.0 | Jurkat NFkB conf inactive
Cc1ccc(NC(=O)N2CCCC2C(=O)Nc2nnc(C(C)C)s2)cc1 (centres undefined)	none
Cc1ccc(CNC(=O)Cn2ccc3cc(S(=O)(=O)N4CCCCCC4)ccc32)cc1	none
COC(=O)c1[nH]c2c(c1C)C(=O)CC(c1cccs1)C2 (centres undefined)	Jurkat NFkB inh 56 | Jurkat NFkB conf 54
CN(CC(=O)Nc1ccc(F)cc1)C(=O)COC(=O)c1nc(Cl)ccc1Cl	none (no result: UPR CHOP act, 697 NFkB inh, Jurkat NFkB inh, XBP1 UPR activ)
Cc1ccc(-c2nc3ccc(Cl)cc3n2OC(C)C(=O)O)cc1 (centres undefined)	none | Jurkat NFkB conf inactive
Cc1ccc(-n2nc(C(=O)NN)c(C)c(C#N)c2=O)cc1Cl	none
Cc1ccc(NC(=O)CN(C)C(=O)C(C)OC(=O)c2ccccc2NCCO)cc1 (centres undefined)	none
CCCc1cc(C(=O)N/N=C/c2ccc(CC)s2)c2ccccc2n1	Jurkat NFkB inh 56 | Jurkat NFkB conf inactive
CCCNC(=O)c1nnsc1S(=O)c1ccc(Cl)cc1 (centres undefined)	Jurkat NFkB inh 59 | Jurkat NFkB conf inactive
O=C(CSc1nc2ccc(Nc3nc(N4CCOCC4)nc(N4CCOCC4)n3)cc2s1)Nc1ccccc1Cl	none
Cc1cc(NC(=O)CSc2nc3ccccc3c(=O)n2C2CCCC2)no1	Jurkat NFkB inh 64 | Jurkat NFkB conf 51
Cc1nn(-c2ccccc2Cl)c(Cl)c1/C=N/Nc1nc2ccccc2s1	Jurkat NFkB inh 67 | Jurkat NFkB conf 86
CCOc1ccccc1NC(=O)COC(=O)CC(C)(C)CC1=NS(=O)(=O)c2ccccc2N1	none
Cc1c(C)c2cccnc2c2ncccc12	Jurkat NFkB inh 78 | Jurkat NFkB conf 84
O=C(C#Cc1ccccc1)c1ccco1	Jurkat NFkB inh 50.7 | Jurkat NFkB conf inactive
CC(C)CCOc1cccc(OCC(=O)Nc2ccncc2)c1	Jurkat NFkB inh 57 | Jurkat NFkB conf 65
O=C(Nc1cc(S(=O)(=O)Nc2ccccc2Cl)ccc1O)c1ccc(F)cc1F	none
CCN1CCN(C(c2cc3cccc(C)c3[nH]c2=O)c2nnnn2Cc2ccccc2)CC1 (centres undefined)	none
COc1ccc(N=C2S/C(=C\c3ccc(Cl)c([N+](=O)[O-])c3)C(=O)N2CCN(C)C)cc1	Jurkat NFkB inh 51 | Jurkat NFkB conf inactive
Cc1cccc(N2CCN(Cc3cn(C)nc3-c3ccccc3F)CC2)n1	Jurkat NFkB inh 54 | Jurkat NFkB conf inactive
COc1ccc2nc(NC(=O)c3ccc(F)cc3)sc2c1	none
Cn1c(N)c(C(=O)Nc2ccc3ccccc3c2)sc1=S	none | Jurkat NFkB conf inactive
CCc1ccc(/C=N/NC(=O)c2cc(-c3ccncc3)nc3ccccc23)s1	Jurkat NFkB inh 63 | Jurkat NFkB conf 50
Cc1ccc(/C=N/NC(=O)c2ccc3ccccc3c2)s1	Jurkat NFkB inh 51.5 | Jurkat NFkB conf inactive
